ZTA counter: ZTA (EBV) inhibition in EBNA-1 counter-screen. P03206. ZTA-DNA binding, fluorescence polarization. inhibition, % at 11 µM. 320,000 tested, 0.15% active. AID 2234; in the data active means inhibition above about 33%
Target sequence (P03206 whole entry, looked up): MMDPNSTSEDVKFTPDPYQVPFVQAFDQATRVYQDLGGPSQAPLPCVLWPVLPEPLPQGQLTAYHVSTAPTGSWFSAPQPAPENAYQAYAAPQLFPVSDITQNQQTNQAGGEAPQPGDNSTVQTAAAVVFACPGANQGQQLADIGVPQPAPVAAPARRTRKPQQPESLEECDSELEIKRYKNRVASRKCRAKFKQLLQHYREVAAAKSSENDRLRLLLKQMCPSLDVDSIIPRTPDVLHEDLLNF
HCV NS3 hel inh: inhibitors of Hepatitis C virus NS3 helicase; AID 1800; 290,000 tested, 0.56% active; inhibition, % at 10.9 µM; NS3 helicase DNA unwinding, Cy5 molecular beacon fluorescence;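 active means inhibition above the mean of all tested compounds plus 3 SD, set per campaign, cut at about 35% in these data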;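 further: 0% = DMSO wells and 100% = thioflavine S control wells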
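System: NS3 helicase fragment of HCV / Schedule: 1 h at 25 °C / Control set: DMSO alone as 0% and 110 µM thioflavine S as 100% / Reagent: Cy5/quencher beacon DNA duplex and ATP to start / Technique: Cy5 fluorescence / Replication: singlicate / Evaluation: % inhibition of end-to-start signal ratio versus controls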
EBNA-1 inh: blocks EBNA-1 binding to DNA. EBNA-1 DNA binding, fluorescence polarization. inhibition, % at 14.8 µM. 300,000 tested, 0.34% active. AID 1950; in the data active means inhibition above about 28%
core dimer inh: HCV core protein dimerization inhibition | 300,000 tested, 0.33% active | inhibition, % at 5 µM | TR-FRET GST/Flag-core106 dimerization, 1536-well;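 active means inhibition above the mean of all tested compounds plus 3 SD, set per screening campaign, cut at about 45% in these data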
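Assay system: Tagged HCV core106 pair (GST and Flag) | Buffer or medium: KF-containing HEPES buffer, pH 7.45, DTT, CHAPS, BSA | Also added: Eu donor and XL665 acceptor anti-tag antibodies | Dosing: One concentration, 5 µM, in 0.5% DMSO | Timing: 4 h at 22.5 °C | Technique: TR-FRET 671 and 617 nm emission | Repeats: Singlicate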
PP1 counter: PP1-alpha (human) inhibition in PP5 counter-screen. purified PP1alpha, OMFP fluorescence. inhibition, % at 6.7 µM. P62136. 320,000 tested, 0.9% active;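 active means inhibition above the mean inhibition of all tested compounds plus 3 SD, computed separately for each screening campaign, cut at about 15% in these data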
Target sequence (P62136 whole entry, looked up): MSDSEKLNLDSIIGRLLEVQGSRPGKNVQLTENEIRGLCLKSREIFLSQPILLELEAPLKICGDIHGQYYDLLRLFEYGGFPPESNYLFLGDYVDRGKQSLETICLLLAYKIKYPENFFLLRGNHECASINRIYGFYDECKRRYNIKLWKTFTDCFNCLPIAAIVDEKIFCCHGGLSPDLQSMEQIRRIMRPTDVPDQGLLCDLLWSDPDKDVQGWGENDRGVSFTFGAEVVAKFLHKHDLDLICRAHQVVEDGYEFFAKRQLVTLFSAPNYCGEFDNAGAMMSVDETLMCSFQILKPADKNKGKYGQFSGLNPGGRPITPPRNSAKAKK
NS3 helicase cf: confirmation of Hepatitis C virus NS3 helicase inhibitors | 1,600 tested, 31% active | shares compounds with HCV NS3 hel inh | NS3 helicase DNA unwinding, Cy5 molecular beacon fluorescence | inhibition, % at 10.9 µM | AID 1943;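 active means inhibition above the mean of all tested compounds plus 3 SD, cutoff set per campaign, cut at about 36% in these data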
FID counter trip: counter-screen for HCV NS3 helicase inhibitors: DNA intercalator displacement | shares compounds with HCV NS3 hel inh | DNA fluorescent intercalator displacement, fluorescence | inhibition, % at 7.9 µM | 1,600 tested, 4% active; in the data active means inhibition above about 37%;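 further: 0% = vehicle and 100% = reference compound; higher means more displacement of ethidium bromide from the DNA hairpin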
DNA FID DR: DNA intercalator displacement in dose response; shares compounds with HCV NS3 hel inh; fluorescent intercalator displacement from DNA, fluorescence; IC50, µM; 120 tested, under 10 active; AID 2172; call rule not given here
* hit, by the source's call; · = no result shown. Compounds with a hit are over-represented: about 1.9% of the library has one in this group of screens.

SMILES	ZTA counter	HCV NS3 hel inh	EBNA-1 inh	core dimer inh	PP1 counter	NS3 helicase cf	FID counter trip	others
COC(=O)c1ccc(-n2c(C)cc(/C=N/Nc3nc(C)cc(=O)[nH]3)c2C)cc1	1	38*	-5	7	6	0	-26
Nc1c(C(=O)Nc2ccccc2F)sc2nc(-c3ccco3)ccc12	-9	59*	0	48*	7	74*	6	DNA FID DR=>79
Cc1sc(NC(=O)CSc2nnc(-c3ccccc3)o2)c(C#N)c1C	-3	38*	19	11	0	-2	-22
CCOC(=O)c1ccc(N2C(=O)c3n[nH]c(-c4ccco4)c3C2c2ccc([N+](=O)[O-])cc2)cc1 (stereo not given)	-21	38*	-11	22	13	20	-31
O=C(COC(=O)CNC(=O)c1ccc(Cl)c([N+](=O)[O-])c1)NCC1CCCO1 (stereo not given)	-5	·	·	·	2	·	·
Cc1ccc(C(=O)NCc2ccco2)cc1S(=O)(=O)N1CCCC1	-12	8	4	0	0	·	·
Cc1c(CCC(=O)NCCCN2CCCC2=O)c(=O)oc2c(C)c(O)ccc12	-17	-13	-10	-2	-3	·	·
C#CCOCCOCCOCCNc1nc(N2CCN(C(=O)CCCCCCCCCCNC(=O)[C@@H](CCC(=O)O)n3cc(CCCCCN)nn3)CC2)nc(N2CCN(C(=O)CCCCCCCCCCNC(=O)[C@H]([C@@H](C)CC)n3cc(CCCCCN)nn3)CC2)n1	30	·	8	-10	13	·	·
c1ccc(Oc2nnc(-c3cccs3)c3ccccc23)cc1	7	-3	-1	2	16*	·	·
Cc1cc(N2C(=O)C(O)=C(C(=O)c3ccco3)C2c2cccc(Cl)c2)no1 (stereo not given)	0	31	-4	7	8	·	·
CCOc1cccc(/C=C/c2ccc3cccc(O)c3n2)c1O	6	5	6	9	12	·	·
COc1ccc2c(c1)NC(C)(C)C=C2C	23	-13	11	5	7	·	·
COC(=O)c1ccccc1NC(=O)c1ccc(COc2ccccc2)o1	-5	1	8	2	2	·	·
O=C(O)c1ccccc1-c1ccccc1C(=O)NNc1ccc([N+](=O)[O-])cc1	-7	38*	1	7	4	-29	-6
Cc1ccc(NC(=O)CN2C(=O)S/C(=C\C(=O)Nc3ccc(Cl)cc3)C2=O)cc1	3	41*	6	-5	-5	-1	1
COc1ccc(C(C(=O)NC2CCCC2)N(C(=O)c2snc(-c3ccc(F)cc3)c2N)c2ccc(F)cc2)cc1 (stereo not given)	-7	-7	-6	30	-3	·	·
C/C(Cn1cnc([N+](=O)[O-])n1)=N\NC(=O)c1ccc(O)cc1O	-1	14	10	-6	0	·	·
C=C(C)CCC(C)N1CCC(n2nccc2NC(=O)CCOc2ccccc2)CC1 (stereo not given)	-2	-1	-9	10	-2	·	·
Cc1ccccc1NC(=S)NCCSc1ccc(Cl)cc1	-2	78*	-7	1	-1	6	-1
Cc1nnc(SC(C)C(=O)Nc2ccc3ccccc3c2)n1C (stereo not given)	0	·	·	·	0	·	·
Cc1nnc(SCC2=C(C(=O)O)N3C(=O)C(NC(=O)Cn4nc(C(F)F)c(Cl)c4C)C3SC2)s1 (stereo not given)	8	45*	-1	-2	-1	38*	-22
COCCCN1C(=O)C(=O)/C(=C(/O)c2ccc(S(=O)(=O)N3CCCCC3)cc2)C1c1ccc(F)cc1 (stereo not given)	5	44*	-5	3	4	-4	-29
COC1=CC(=O)C(O)=C(CCCCCCC/C=C/CCCCCCCC2=C(O)C(=O)C=C(OC)C2=O)C1=O	7	·	10	-1	10	·	·
COc1ccc(-c2nnc(NC(=O)Cc3ccccc3)o2)cc1	4	2	-3	-1	-4	·	·
CC1(C)Cc2ccccc2C(NNC(=O)c2ccc(Br)o2)=N1	-9	0	3	-10	-1	·	·
SMILES	ZTA counter	HCV NS3 hel inh	EBNA-1 inh	core dimer inh	PP1 counter	NS3 helicase cf	FID counter trip	others
CN(C)[C@@H]1C(=O)C(C(=O)NCN2CCCC2)=C(O)[C@@]2(O)C(=O)C3=C(O)c4c(O)cccc4[C@@](C)(O)C3CC12 (stereo not given in full)	·	47*	·	·	·	·	·
Cc1ccc(NS(=O)(=O)c2ccc(OCC(=O)NCC3CCCO3)cc2)cc1 (stereo not given)	1	-7	-10	-1	2	·	·
CCOC(=O)CC(=O)CSc1nc(N)c(C#N)c(-c2ccc(F)cc2)c1C#N	13	57*	-8	4	6	-3	5
COc1ccc(NC(=O)/C(C#N)=C\C=C\c2ccco2)cc1	-4	85*	2	0	2	-4	0
COc1ccc(/C=C2/S/C(=N/S(=O)(=O)Cc3ccccc3)NC2=O)cc1OC	26	42*	15	4	-4	57*	-33
NC(=O)c1sc2nc3c(c(-c4ccco4)c2c1N)CCC3	-6	58*	-9	2	0	-27	8
Fc1ccc(C2Nc3cccc4cccc(c34)N2)cc1	-9	45*	-14	-2	-1	-30	17
CC(C)c1ccc(NC(=O)C(c2ccccc2)N2CC(=O)Nc3ccccc32)cc1 (stereo not given)	0	4	10	43	12	·	·
O=C(NC1CCCC1)C(=O)N(c1ccccc1F)C(C(=O)NCC1CCCO1)c1cccs1 (stereo not given)	-19	36*	-7	-15	0	-15	-36
CCOc1ccc(CC(=O)Nc2cc(=O)n(C)c(=O)n2C)cc1	-3	-4	-10	2	4	·	·
COc1cccc(Cn2cc(C)cc(NC(=O)NCc3ccccc3)c2=O)c1	-19	40*	-3	3	3	-3	-15
Cc1ccc(C(=O)N/N=C\c2ccc(-c3ccc(Cl)c(Cl)c3)o2)cn1	-6	69*	17	4	4	-7	-7
CN(Cc1ccco1)C(=O)Cn1ncc2c([nH]c3ccccc32)c1=O	2	4	5	1	-3	·	·
COc1ccc(-n2c(C)cc(/C=C3/SC(=S)N(C)C3=O)c2C)cc1	2	2	-6	-8	0	·	·
CN(C)S(=O)(=O)c1cccc(CNCC2COc3ccccc3O2)c1 (stereo not given)	2	-5	0	6	-3	·	·
NNC(=S)Nc1cccc(-c2n[nH]c(=S)o2)c1	5	37*	11	4	1	2	-9
COc1ccc(Cc2nnc(NS(=O)(=O)c3ccc([N+](=O)[O-])cc3)s2)cc1	1	-12	-7	22	1	·	·
O=C(O)Cc1sc(NC2CCCCC2)nc1-c1ccc(Cl)cc1	2	18	-1	-12	4	·	·
